Shown are actives, neighbours in structure and some others; about 4.7% of the full set was active somewhere.
SKN-1 inh = suppressors of acrylamide-induced Pgst-4::GFP reporter in worms, primary screen, SKN-1 inhibitor project, whole organism, uHTS, GFP/RFP fluorescence ratio, strain VP596; C. elegans VP596 Pgst-4::GFP/RFP ratio, 24 h; inhibition, % at 21.8 µM; hit rate 0.49% among 360,000; AID 624304, 2012;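 active = interference check ratio from 0.5 to 1.5 plus GFP to RFP signal ratio inhibition reaching or exceeding a fixed threshold, cut at about 30% in these data, passing the limit was not always enough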
MT1-MMP act inh = blockers of MT1-MMP proenzyme processing, primary screen, HT1080 RFP-PRO-GFP cells, GFP/RFP fluorescence | GFP/RFP ratio fluorescence, overnight; percent of plate control window, DMSO zero | GFP/RFP ratio change, % at 20 µM | hit rate 0.061% among 360,000;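 active = GFP/RFP ratio change of at least 30% with cell ATP level not reduced by more than half and red fluorescence within 50% of control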
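Material – HT1080 RFP-PRO-GFP cells · Control set – DMSO wells and RFP-L50D-GFP cells · Incubation – overnight cell settling, then overnight compound exposure, 37 °C, 5% CO2 · Compound dosing – single-point 20 µM compound, 1% DMSO · Read-out – GFP/RFP fluorescence ratio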
ADAM10 inh = human ADAM10 inhibitors, primary screen, biochemical, QFRET, HTS | Disintegrin and metalloproteinase domain-containing protein 10 (Homo sapiens), O14672 | recombinant ADAM10, EDANS/DABCYL FRET peptide cleavage, 3 h | inhibition, % at 7 µM | hit rate 0.62% among 370,000;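 active = inhibition above a per-campaign cutoff equal to the mean of compounds falling between control-based bounds plus 3 SD, cut at about 20% in these data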
MPTP block = mitochondrial permeability transition pore inhibitors, primary screen, biochemical, isolated mouse mitochondria, absorbance. Ca2+ swelling absorbance, 30 min. inhibition, % at 10 µM. hit rate 1.4% among 360,000. AID 602449, 2012;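 active = inhibition of 50% or more, scaled per plate between neutral and stimulator controls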
NR3A LBD binder = binders of NR3A ligand-binding domain, primary screen, biophysical, differential scanning fluorimetry, uHTS | Glutamate receptor ionotropic, NMDA 3A (GRIN3A) ligand-binding domain | NR3A LBD differential scanning fluorimetry, Tm shift; 0% = protein alone, 100% = glycine-bound protein | Tm shift relative to glycine control, % at 25 µM | hit rate 2.5% among 340,000;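 active = melting temperature shift of at least 10% of the positive control shift, at one fixed dose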
ADAM17 inh = ADAM17 inhibitors, primary screen, biochemical, QFRET; Disintegrin and metalloproteinase domain-containing protein 17 (Homo sapiens), P78536; recombinant ADAM17, EDANS/DABCYL FRET peptide cleavage; inhibition, % at 6.95 µM; hit rate 0.83% among 370,000; AID 720648, 2013;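 active = inhibition above the mean of compounds lying between control limits plus 3 SD, set per campaign, cut at about 8.5% in these data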
Target sequence (P78536 215-824 limits assumed): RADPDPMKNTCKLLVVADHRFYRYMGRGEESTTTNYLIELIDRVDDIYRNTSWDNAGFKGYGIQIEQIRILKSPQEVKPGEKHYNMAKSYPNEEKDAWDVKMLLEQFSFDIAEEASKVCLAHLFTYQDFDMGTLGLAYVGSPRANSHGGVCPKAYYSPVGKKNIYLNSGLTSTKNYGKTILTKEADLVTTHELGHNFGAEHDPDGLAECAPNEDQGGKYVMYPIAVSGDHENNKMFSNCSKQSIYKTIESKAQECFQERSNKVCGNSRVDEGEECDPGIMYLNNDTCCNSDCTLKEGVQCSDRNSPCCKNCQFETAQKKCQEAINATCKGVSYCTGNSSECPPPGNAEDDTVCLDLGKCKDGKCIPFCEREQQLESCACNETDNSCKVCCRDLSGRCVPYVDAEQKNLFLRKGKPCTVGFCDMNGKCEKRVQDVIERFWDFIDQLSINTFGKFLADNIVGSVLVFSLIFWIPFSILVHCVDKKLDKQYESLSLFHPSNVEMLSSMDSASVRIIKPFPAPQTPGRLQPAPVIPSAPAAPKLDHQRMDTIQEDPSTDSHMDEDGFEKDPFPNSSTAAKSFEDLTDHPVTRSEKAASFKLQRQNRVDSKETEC
Hits are given with their value.

Screening Fc1ccc(NC(=S)N2CCOCC2)c(F)c1 returned SKN-1 inh inactive, MT1-MMP act inh inactive, ADAM10 inh inactive, MPTP block inactive, NR3A LBD binder inactive and ADAM17 inh inactive.
COc1ccc(C(=O)Nc2ccc(-c3ccc(NC(=O)c4ccc(OC)cc4)c(OC)c3)cc2OC)cc1 was read as SKN-1 inh inactive, MT1-MMP act inh inactive, ADAM10 inh inactive, MPTP block inactive, NR3A LBD binder 28 and ADAM17 inh inactive.
Screening CCN(CC)S(=O)(=O)c1cccc(-c2nnc(SCC(=O)c3cc(C)n(C4CC4)c3C)o2)c1 returned SKN-1 inh 42, MT1-MMP act inh inactive, ADAM10 inh inactive, MPTP block inactive, NR3A LBD binder inactive and ADAM17 inh inactive.
`COc1ccc(NC(=O)CSc2ncnc3c2sc2ccccc23)c(OC)c1` gave SKN-1 inh inactive, MT1-MMP act inh inactive, ADAM10 inh inactive, MPTP block inactive, NR3A LBD binder 16 and ADAM17 inh inactive.
COC(=O)Nc1ccc(S(=O)(=O)N2CCC(C)CC2)cc1 was read as SKN-1 inh inactive, MT1-MMP act inh inactive, ADAM10 inh inactive, MPTP block inactive, NR3A LBD binder 13 and ADAM17 inh inactive.
Screening Cc1ccc(-n2c(C)cc(/C=N/NC(=O)c3ccncc3)c2C)cc1 returned SKN-1 inh inactive, MT1-MMP act inh inactive, ADAM10 inh inactive, MPTP block inactive, NR3A LBD binder inactive and ADAM17 inh inactive.
COc1ccc2c(c1)Cc1sc(NC(=O)c3cccs3)nc1-2 was read as SKN-1 inh inactive, MT1-MMP act inh inactive, ADAM10 inh inactive, MPTP block inactive, NR3A LBD binder 25.3 and ADAM17 inh inactive.
Cc1ccc(SCC(=O)OC(C)C(=O)Nc2ccc(S(N)(=O)=O)cc2)cc1C (stereo not drawn) was read as SKN-1 inh inactive, MT1-MMP act inh inactive, ADAM10 inh inactive, MPTP block inactive, NR3A LBD binder inactive and ADAM17 inh inactive.
COc1ccc(-n2sc3ccc(F)cc3c2=O)cc1 was read as SKN-1 inh inactive, MT1-MMP act inh inactive, ADAM10 inh inactive, MPTP block inactive, NR3A LBD binder 28 and ADAM17 inh inactive.
Cc1ccc(NC(=O)c2ccc(F)cc2F)cc1 was read as SKN-1 inh 41, MT1-MMP act inh inactive, ADAM10 inh inactive, MPTP block inactive, NR3A LBD binder inactive and ADAM17 inh inactive.
O=C(NCCCN1CCOCC1)c1ccccc1-c1ccccc1 was read as SKN-1 inh inactive, MT1-MMP act inh inactive, ADAM10 inh inactive, MPTP block inactive, NR3A LBD binder inactive and ADAM17 inh inactive.
For CC1=NN(c2nc(-c3ccc(C)cc3)cs2)C(=O)C1N=Nc1ccc(C(N)=O)cc1 (stereo not drawn) the results were SKN-1 inh inactive, MT1-MMP act inh inactive, ADAM10 inh inactive, MPTP block inactive, NR3A LBD binder 27 and ADAM17 inh inactive.

Assay outcomes (PubChem BioAssay)
